Experimental data from different studies.
Each line is one published result; the experiments were not run side by side.
Target: Tyrosine-protein kinase receptor UFO (AXL, Homo sapiens, UniProt P30530)
Residues used in one study (P30530 1-894): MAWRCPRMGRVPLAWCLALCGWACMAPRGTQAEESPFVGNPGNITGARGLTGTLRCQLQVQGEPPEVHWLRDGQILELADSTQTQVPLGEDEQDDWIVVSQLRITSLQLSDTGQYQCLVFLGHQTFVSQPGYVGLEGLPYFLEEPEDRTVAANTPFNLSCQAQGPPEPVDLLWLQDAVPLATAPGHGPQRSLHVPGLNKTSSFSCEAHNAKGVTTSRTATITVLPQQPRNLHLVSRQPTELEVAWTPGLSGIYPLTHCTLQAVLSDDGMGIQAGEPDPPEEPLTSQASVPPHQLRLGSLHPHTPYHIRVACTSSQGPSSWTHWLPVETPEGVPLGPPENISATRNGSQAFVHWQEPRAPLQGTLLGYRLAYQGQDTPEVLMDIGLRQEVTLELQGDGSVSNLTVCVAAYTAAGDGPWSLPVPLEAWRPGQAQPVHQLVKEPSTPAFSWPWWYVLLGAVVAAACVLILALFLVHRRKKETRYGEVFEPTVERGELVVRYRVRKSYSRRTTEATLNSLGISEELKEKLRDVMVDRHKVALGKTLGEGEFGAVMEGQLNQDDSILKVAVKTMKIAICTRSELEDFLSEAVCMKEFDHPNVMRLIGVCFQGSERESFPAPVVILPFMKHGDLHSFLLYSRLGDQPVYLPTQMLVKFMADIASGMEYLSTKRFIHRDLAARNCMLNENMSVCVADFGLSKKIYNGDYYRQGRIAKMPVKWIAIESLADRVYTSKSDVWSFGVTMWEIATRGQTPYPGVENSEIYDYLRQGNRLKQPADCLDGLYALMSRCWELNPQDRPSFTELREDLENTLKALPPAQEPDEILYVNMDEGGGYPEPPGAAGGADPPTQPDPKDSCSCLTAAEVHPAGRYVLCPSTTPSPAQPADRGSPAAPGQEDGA

Compound	read-out	technique	concentration	remaining binding
CNC(=O)c1ccc(Nc2ncc(C(F)(F)F)c(NCc3nccnc3N(C)S(C)(=O)=O)n2)cc1	cell-free assay	competition with immobilised ligand	0.1 µM	51%
F[C@@H]1CCN(c2nccc(-c3cnn4ncccc34)n2)C1	binding	–	1 µM	87%
C=CC(=O)N1CCC(C(=O)NCC(=O)N2CCN(c3nc(-c4cnc(N)nc4C(F)F)nc(N4CCOCC4)n3)CC2)CC1	binding	competition with immobilised ligand	1 µM	97%
C[C@@H]1CN(c2ccc3ncc(-c4ccc5[nH]nc(C6CC6)c5c4)n3n2)C[C@H](C)O1	binding	competition with immobilised ligand	0.5 µM	60%
O=C(NCCCN1CCOCC1)c1ccc(Nc2nccc(-c3cc4ccccc4s3)n2)cc1	binding	competition with immobilised ligand	1 µM	38%
C[C@H]1CCN(c2nccc(-c3cnn4ncccc34)n2)C1	binding	–	1 µM	49%
O=C(NCCCN1CCOCC1)c1ccc(Nc2ncc(Cl)c(-c3ccc(Cl)s3)n2)cc1	binding	competition with immobilised ligand	1 µM	76%
O=C(NCC1CCOCC1)c1n[nH]cc1NC(=O)c1c(F)cccc1F	binding	competition with immobilised ligand	1 µM	91%
CN(C)c1nccc(-c2cnn3ncccc23)n1	binding	–	1 µM	100%
COc1ncc2cc3ccccc3nc2c1C#N	cell-free assay	competition with immobilised ligand	5 µM	92%
C[C@H](c1ccnc(Nc2nc3ccc(-c4cc(N(C)C)ncn4)cc3[nH]2)c1)N1CCN(C(=O)CC(F)(F)F)CC1	cell-free assay	competition with immobilised ligand	0.1 µM	100%
CN(c1nccc(-c2cnn3ncccc23)n1)C1CC1	binding	–	1 µM	78%
COc1cnc(Nc2cccc(S(N)(=O)=O)c2)nc1N1CCN(c2ccccc2)C(=O)C1	binding	competition with immobilised ligand	1 µM	94%
CCCCN(CCCC)C(=O)CN1C[C@H](c2cc(OC)c3c(c2)OCO3)[C@@H](C(=O)O)[C@@H]1CC(C)(C)CCC	cell-free assay	competition with immobilised ligand	1 µM	100%
COc1ccnn2ncc(-c3ccnc(N(C)C)n3)c12	binding	–	1 µM	100%
c1cncc(-c2cccc(Nc3nccc(NC4CCCCC4)n3)c2)c1	binding	competition with immobilised ligand	10 µM	4%
COc1cccc(CNC(=O)c2nc3scc(COCc4ccc(C(=O)O)cc4)c3c(=O)[nH]2)c1	cell-free assay	competition with immobilised ligand	1 µM	84.2%
O=C(c1ccc(Nc2ncc(Cl)c(-c3cc4ccccc4s3)n2)cc1)N1CCC(N2CCCC2)CC1	binding	competition with immobilised ligand	1 µM	1.4%
CCc1ccccc1C(=O)Nc1n[nH]c2c(C)c(F)c(C3C(C#N)=C(C)N(C)C(C)=C3C#N)cc12	binding	competition with immobilised ligand	1 µM	100%
CC(C)(C)c1ccc(-c2nc(CBr)nn2-c2cccc(O)c2)cc1	cell-free assay	competition with immobilised ligand	10 µM	84%
CC(=O)N1CCC(c2ccc(C(=O)NC3=NCCN3)cc2C(F)(F)F)CC1	cell-free assay	competition with immobilised ligand	1 µM	100%
N[C@@H]1CCN(c2nccc(-c3cnn4ncccc34)n2)C1	binding	–	1 µM	100%
Cc1nccc(COC(=O)N2C[C@@H]3[C@@H](CNC(=O)c4ccc5[nH]nnc5c4)[C@@H]3C2)n1	cell-free assay	competition with immobilised ligand	1 µM	88%
Nc1ncc2c(n1)-c1c([nH]c3ccc(C#CC4CC4)cc13)CCCC2	binding	competition with immobilised ligand	1 µM	87%
